S1P4 antagonist – human S1P4 receptor antagonism; hit rate 0.26% among 220,000; AID 1510; S1P4-expressing cells, antagonist mode, reporter read-out; O95977; inhibition, % at 4.98 µM; in the data active = inhibition above about 29%
S1P3 antag – S1P3 (human) receptor antagonism. Q99500. CHO S1P3 NFAT-BLA reporter, FRET fluorescence, antagonist mode. inhibition, % at 4.98 µM. hit rate 0.27% among 170,000. AID 485;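 active = inhibition above the plate cutoff, the mean inhibition of test wells on that plate plus 3 SD, cut at about 28% in these data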;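 note: cells challenged with S1P at its EC80 of 0.8 µM; blue over green emission ratio from cleaved BLA substrate after 4 h stimulation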
Target sequence (Q99500 whole entry, looked up): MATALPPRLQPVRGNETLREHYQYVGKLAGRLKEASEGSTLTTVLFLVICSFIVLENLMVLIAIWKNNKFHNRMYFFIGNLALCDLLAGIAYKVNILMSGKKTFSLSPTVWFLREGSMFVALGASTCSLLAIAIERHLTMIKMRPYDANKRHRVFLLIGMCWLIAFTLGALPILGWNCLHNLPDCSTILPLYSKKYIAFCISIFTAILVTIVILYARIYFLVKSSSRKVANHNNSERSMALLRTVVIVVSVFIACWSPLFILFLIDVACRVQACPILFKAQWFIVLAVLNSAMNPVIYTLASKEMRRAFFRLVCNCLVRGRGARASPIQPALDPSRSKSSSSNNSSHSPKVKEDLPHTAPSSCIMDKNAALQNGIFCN
S1P4 ag – agonists of human S1P4 receptor; hit rate 0.35% among 220,000; S1P4-expressing cell line, agonist reporter assay; O95977; activation, % at 4.98 µM; in the data active = activation above about 11%
Calb biofilm kill – mixtures killing C. albicans biofilm. C. albicans biofilm persisters + clotrimazole, fluorescence viability; primary screen in compound mixtures of four per well. hit rate 0.02% among 120,000. inhibition, % at 7.6 µM. AID 1242;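 active = inhibition above 30.3% in the primary screen of four-compound pools, then above 30% when the compound was retested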;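 note: compounds exposed to preformed 24 h biofilms for 48 h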
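Probe or stimulus – Clotrimazole 50 µg/mL co-treatment · System – C. albicans biofilms · Schedule – 24 h biofilm formation, then 48 h compound exposure, 37 °C · Evaluation – percent inhibition of biofilm viability · Technique – 2-h Alamar Blue fluorescence, 535/590 nm excitation/emission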
MDM2 E3 inh – Mdm2 E3 ligase (human) inhibition | AID 1230 | hit rate 0.11% among 210,000 | Q00987 | cell-based MDM2 ubiquitination luciferase reporter, 2 h; 0 = plate control, 100 = twice control, blank-subtracted | signal enhancement, % at 5 µM;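 active = signal enhancement of 30% or more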;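 note: luminescence tracks abundance of the self-degrading MDM2-luciferase fusion protein; higher signal means inhibition of MDM2 E3 ligase activity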
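Assay system: stable mammalian line carrying autodegrading MDM2–luciferase fusion reporter; amount: 2000 cells seeded into each well; buffer or medium: DMEM; benchmarks: plate control and blank wells; signal: luciferase luminescence; timing: 2 h compound exposure at 37 °C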
S1P4 agonist cf – confirmation of human S1P4 receptor agonists; hit rate 7% among 740; shares compounds with S1P4 ag; activation, % at 4.98 µM; S1P4 agonist cell-based reporter assay; AID 1523; in the data active = activation above about 12%
S1P1 ag – counter-screen for S1P4 agonists: agonists of human S1P1 | shares compounds with S1P4 ag | hit rate 4% among 740 | AID 1563 | activation, % at 4.98 µM | S1P1 agonist cell-based assay, activation; in the data active = activation above about 21%
Of the large screens only hits and unclear results are named; the others gave an inactive call (follow-up assays come after a bar, where shown). Only some compounds are listed: those with a hit (about 0.9% of all), similar ones and a draw of the others.

CCCCNC(=O)CCn1c(=O)c2ccccc2n(Cc2ccc(F)cc2)c1=O	S1P4 ag 14.7 | S1P4 agonist cf inactive | S1P1 ag inactive
Cc1nc(-c2cccc(NS(=O)(=O)c3cccc4ccccc34)c2)cs1	S1P4 ag 12 (no result: S1P3 antag, Calb biofilm kill) | S1P4 agonist cf inactive | S1P1 ag inactive
Cc1ccc(-n2nnnc2-c2ccccc2)cc1	none
O=C(Nc1ccc(F)cc1)C1CCN(S(=O)(=O)c2cccs2)CC1	none
COc1ccc(NC(=O)CSc2nc3c(c(=O)n2-c2ccc(F)cc2)SCC3)c(OC)c1	S1P4 ag 13 (no result: Calb biofilm kill) | S1P4 agonist cf inactive | S1P1 ag inactive
COc1ccc2occ(C(=O)c3cccs3)c2c1	S1P4 ag 166 (no result: S1P3 antag, Calb biofilm kill) | S1P4 agonist cf inactive | S1P1 ag inactive
S=C(Nc1ccccn1)NC1CCCCC1	none
CC(C)c1csc(CN2CCN(Cc3ccc(F)c(F)c3)C(CCO)C2)n1 (centres undefined)	S1P4 ag 41.6 | S1P4 agonist cf inactive | S1P1 ag inactive
CCOc1ccc(/C(O)=C/C(=O)C(=O)Nc2ccc(S(=O)(=O)NC(C)=O)cc2)cc1	S1P4 ag 12.3 | S1P4 agonist cf inactive | S1P1 ag inactive
CN(Cc1cc(=O)n2ccsc2n1)C1CCCCC1	S1P4 ag 93 | S1P4 agonist cf inactive | S1P1 ag inactive
Cc1ccc(NC(=O)CS(=O)CC(=O)NCCCN(C)c2ccccc2)cc1 (centres undefined)	S1P4 ag 24.6 (no result: Calb biofilm kill) | S1P4 agonist cf inactive | S1P1 ag inactive
Cc1ccc(N(CC(=O)NC(C)(C)C)C(=O)CS(=O)CC(=O)Nc2ccc(F)cc2)cc1 (centres undefined)	none
C=CCN(c1ccccc1Cl)S(=O)(=O)c1cccc(C(=O)OCC(=O)N(C)C2CCS(=O)(=O)C2)c1 (centres undefined)	none
O=C(N=C1N=C2C=CC(Br)=CN2Cc2ccccc21)c1ccc([N+](=O)[O-])cc1[N+](=O)[O-]	none
CC(C)N=c1scc(-c2ccco2)n1/N=C/c1ccc(O)c(O)c1	S1P4 ag 11.9 (no result: S1P3 antag, Calb biofilm kill) | S1P4 agonist cf 22.2 | S1P1 ag 55.2
CC(Sc1nc(C(C)(C)C)cc(-c2ccccc2)c1C#N)C(=O)Nc1ccccc1 (centres undefined)	none
CC12c3ccccc3C(c3ccccc31)C1C(=O)N(Cc3cccnc3)C(=O)[C@H]12 (some centres undefined)	S1P4 ag 39.8 | S1P4 agonist cf inactive | S1P1 ag inactive
Cc1ccc(Nc2cc(C)nn2-c2nc(C)cc(C)n2)cc1	none (no result: Calb biofilm kill)
COc1cccc2[nH]c3c(N4CCCCC4)ncnc3c12	none (no result: Calb biofilm kill, MDM2 E3 inh)
CCOC(=O)c1sc(-c2ccccc2)cc1NC(=O)Nc1ccccc1	S1P4 ag 24.7 | S1P4 agonist cf inactive | S1P1 ag inactive
CCOc1cc(C=O)ccc1OCCSc1ccc(Cl)cc1	none (no result: S1P3 antag, Calb biofilm kill)
CC(C)n1cc(CN2CCN(CCc3ccccc3)C(CCO)C2)cn1 (centres undefined)	S1P4 ag 13.7 | S1P4 agonist cf inactive | S1P1 ag inactive
CN1CCN(S(=O)(=O)Cc2ccc(Cl)cc2)CC1	none
Nc1ccccc1SCC1CSc2nc3ccccc3c(=O)n21 (centres undefined)	S1P4 ag 14 | S1P4 agonist cf inactive | S1P1 ag inactive
c1ccc(-c2cn3nc(-c4ccccc4)c(-c4ccccc4)nc3n2)cc1	none (no result: S1P3 antag, Calb biofilm kill)
O=C(O)c1ccc(N=c2oc3cc(O)ccc3cc2C(=O)NCc2ccccc2)cc1	S1P4 ag 38 | S1P4 agonist cf inactive | S1P1 ag inactive
COc1ccc(CCNC(=O)COC(=O)C23CC4CC(CC(Br)(C4)C2)C3)cc1	none
CC1=C(C(=O)OCCc2ccccc2)C(c2ccsc2)NC(=O)N1C (centres undefined)	none
O=[N+]([O-])c1ccccc1/C=C/C=N/Nc1ccc(S(=O)(=O)Nc2ccc(Cl)cc2)cc1[N+](=O)[O-]	none
COC(=O)c1ccc(NC(=O)c2ccccc2)o1	S1P4 ag 24.8 (no result: S1P3 antag, Calb biofilm kill) | S1P4 agonist cf inactive | S1P1 ag inactive
O=C(N/N=C/c1cn(-c2cccs2)nc1-c1ccccc1)c1ccccc1O	none
Cc1c(/C=C/C(=O)c2ccc(Cl)s2)cnn1C	S1P4 ag 13 (no result: S1P3 antag) | S1P4 agonist cf inactive | S1P1 ag inactive
Nc1nonc1NC(=O)CSc1ncccc1C(=O)O	S1P4 ag 45 (no result: Calb biofilm kill) | S1P4 agonist cf inactive | S1P1 ag inactive
Cc1cccc(NC(=S)N2CCN(S(=O)(=O)c3cccc(F)c3)CC2)c1	S1P4 ag 19.9 | S1P4 agonist cf inactive | S1P1 ag inactive
c1ccc(-n2nnc(-c3cccnc3)n2)cc1	none (no result: MDM2 E3 inh)
CCCC(=O)Nc1ccc(C(=O)NNC(=O)c2ccco2)cc1	none (no result: S1P3 antag, Calb biofilm kill)
Cc1ccc(CN2CCNC(=O)C2CC(=O)N(C)C(C2CC2)C2CC2)o1 (centres undefined)	none
CCN(CC)c1cc(C)c(C#N)c2nc3ccccc3n12	none
CC(C)c1nc(SCC(=O)Nc2ccc([N+](=O)[O-])cc2Br)n[nH]1	S1P4 ag 68 | S1P4 agonist cf inactive | S1P1 ag inactive
Cc1ccc(S(=O)(=O)/N=c2\sccn2C)cc1	none (no result: S1P3 antag, Calb biofilm kill)
CCOC(=O)Cc1nnc2c(Nc3ccccc3F)nc3nonc3n12	S1P4 ag 38.0 (no result: Calb biofilm kill) | S1P4 agonist cf inactive | S1P1 ag inactive
C/C(CC(=O)Nc1ccc(OCc2ccccc2)cc1)=N\NC(=O)C(=O)Nc1cccc(C)c1	S1P4 ag 19.0 | S1P4 agonist cf inactive | S1P1 ag inactive
O=C(CCCOc1ccccc1)Nc1ncccn1	none
O=C(CCSc1nnc(-c2ccccc2)o1)N1CCOCC1	S1P4 ag 27.6 | S1P4 agonist cf inactive | S1P1 ag inactive
O=C(N/N=C/c1cccc(C(F)(F)F)c1)c1cc2c(s1)-c1ccccc1CC2	S1P4 ag 45 (no result: S1P3 antag, Calb biofilm kill) | S1P4 agonist cf inactive | S1P1 ag inactive
Cc1c(CN2CCC(CO)(CCOc3ccccc3)CC2)[nH]c2c(Cl)cccc12	none
O=C(O)c1ccccc1-c1ccccc1C(=O)Nc1cccc(O)c1	none
Cc1cc(C)cc(NC(=O)CSc2nnc(-c3ccc(S(=O)(=O)N4CCCC4)cc3)o2)c1	S1P4 ag 11.1 (no result: Calb biofilm kill) | S1P4 agonist cf inactive | S1P1 ag inactive
CCC(=O)NC(Nc1nc(C)cs1)(C(=O)OC)C(F)(F)F (centres undefined)	none
CN(C(=S)NC(=O)Cc1ccccc1)c1ccccc1	S1P4 ag 12.8 | S1P4 agonist cf inactive | S1P1 ag inactive
COc1cccc(-c2nc(COc3ccc(Cl)cc3Cl)no2)c1	none
O=C(NC(Cc1c[nH]c2ccccc12)C(=O)O)c1ccc(F)cc1 (centres undefined)	none
O=C(Nc1ccn(Cc2ccccc2)n1)c1cccc(Cn2cc([N+](=O)[O-])cn2)c1	S1P4 ag 12.8 | S1P4 agonist cf inactive | S1P1 ag inactive
O=C(Nc1ccccc1C(=O)NC(Cc1c[nH]c2ccccc12)C(=O)O)c1ccccc1 (centres undefined)	S1P4 ag 11 | S1P4 agonist cf inactive | S1P1 ag inactive
CC(=O)Nc1nc(C(=O)Nc2c(C)n[nH]c2C)cs1	S1P4 ag 14 (no result: Calb biofilm kill) | S1P4 agonist cf inactive | S1P1 ag inactive
CCOc1ccccc1OCC(=O)Nc1nc2ccccc2[nH]1	none

Screening results from PubChem.
